Here are results for 96 compounds from ChEMBL document CHEMBL4513216, “Probing the Open Global Health Chemical Diversity Library for Multistage-Active Starting Points for Next-Generation Antimalarials” (ACS Infect Dis, 2020).

Each structure is given as a SMILES string.

The nature of the data set: Toxicity liver stage against HepG2, at 10uM. In kind it is cell-based. Details: test concentration 10 uM, cell line HepG2-A16-CD81EGFP. The following applies: human, HepG2-A16-CD81EGFP cells; read-out: INHIBITION
Summed up: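 Uninfected HepG2-A16-CD81EGFP cells, 3 × 10^3 per well, 1536-well, plated on prespotted compound at 10 μM final, parasite-free screening media added to match infected plates; puromycin 10 μM positive, DMSO 0.5% negative; run in parallel with 48 h PbLuc assay at 37 °C, 5% CO2; viability by CellTiter-Glo luminescence, normalized to controls.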
In the case of `CN1CCN(C(=O)c2cnsn2)c2ccc(F)cc21`, the cytotoxicity at 10 µM was 3.47%.
The value for `CC(=O)Nc1ccc(C(=O)N(C)Cc2ccc(F)cc2F)s1` was 6.43%; that for `O=C(NC1CC1)N1CCOCC2(CCN(Cc3cccs3)C2)C1` (stereo unspecified) was -2.6%.
The value for `CS(=O)(=O)Cc1ccc(C(=O)NC2CCc3nccn3C2)o1` (stereo unspecified) was -8.77%; that for `Cc1ccc(OC2(C(=O)O)CCN(C(=O)c3cc(C)oc3C)CC2)cn1` was 0.0255%.
The result for `Cn1nc(CN2CCCC2)c2c1CN(C(=O)c1cccnc1)CC2` reads -146%; that for `CC1CCN(S(=O)(=O)N2CCc3c(c(C(=O)O)nn3CC3CC3)C2)CC1`, -0.65%; that for `CCn1nc2c(cc1=O)CN(CC(=O)Nc1nnc(C)s1)CC2`, -18.2%.
In the case of `O=C(NCC(CO)Cc1ccc(Cl)cc1)c1ccncc1F` (stereo unspecified), the cytotoxicity at 10 µM was -4.84%.
`Cc1ccc2occ(CN3CCN(c4ncccn4)CC3)c(=O)c2c1`: the cytotoxicity at 10 µM is -2.46%.
The value for `CC(O)CN1CCN(C(=O)c2ccc(N(C)C)nc2)CC1` (stereo unspecified) was -9.78%; that for `CCNc1ncc(CN2C[C@H](C3CC3)[C@@H](N)C2)cn1` was -40%; that for `Cc1nnc2n1CC(CNc1cnc3ccccc3n1)CC2` (stereo unspecified) was -41.5%.
The result for `COc1ccc2c(c1)OC1(CCN(Cc3ccccc3C)CC1)CC2=O` reads 6.52%.
The value for `COc1ccc(F)c(-c2ncccc2NC(=O)C(C)C)c1` was 5.69%.
Take `O=C(NCCc1nnc[nH]1)Nc1cccc(SC(F)F)c1`: the cytotoxicity at 10 µM was -42.4%.
The result for `CNC(=O)[C@@H](CC(C)C)N1CCC[C@H]1C(=O)N(C)Cc1ccccc1` reads 6.14%; that for `CC(=O)N(Cc1noc(C)n1)C1CCN(Cc2cnc(C)s2)C1` (stereo unspecified), -9.65%; that for `CCc1nnc(NCc2cccc(OC)c2OC)o1`, 6.79%.
The value for `CCc1ccsc1C(=O)N1CCN(C(=O)CC(F)(F)F)CC1` was -9.88%; that for `CN(Cc1noc(C2CC2)n1)C1CCCN(c2cccnn2)C1` (stereo unspecified) was -2.66%; that for `CC(C)(C)OCC1CN(CC2CC2)S(=O)(=O)c2cnccc2O1` (stereo unspecified) was -1.16%.
The value for `CN(C)C(=O)N1CCN(C(=O)CCc2ccccc2)[C@H]2CS(=O)(=O)C[C@H]21` was -17.1%.
`O=C(CC1CCCO1)N1CCCN(c2cccnn2)CC1` (stereo unspecified): the cytotoxicity at 10 µM was -7.72%.
Regarding `O=C(CCc1ccc(Cl)cc1)N1CCC(O)(C(F)(F)F)C1` (stereo unspecified), the cytotoxicity at 10 µM was 1.16%.
The result for `Cc1cccn2c(=O)cc(CSCC(=O)Nc3nnc(C(C)C)s3)nc12` reads 0.879%; that for `N#Cc1ccc(N2CCCN(CC(=O)N3CCOCC3)CC2)cc1`, 6.62%.
The value for `Cc1ccc(OCC(O)COC2CCOCC2)c(Br)c1` (stereo unspecified) was -4.66%; that for `Cc1nc(N2CCCC2)nc2c1CCN(Cc1nccn1C)CC2` was -130%.
As for `CNC(=O)CCc1cccc(OC2CCCC2)c1`, the cytotoxicity at 10 µM is -0.408%.
Turning to `CN(C)c1ccc(C(=O)N2CCCC(n3cccn3)C2)cn1` (stereo unspecified), the cytotoxicity at 10 µM was -11.5%.
The result for `Cc1nccn1-c1ccc(=O)n(CCNC(=O)c2c(F)cccc2Cl)n1` reads -9.98%; that for `O=C1COC2(COCCN(Cc3cccnc3)C2)CN1c1ccoc1` (stereo unspecified), 3.22%; that for `CCc1ccc(CN2CCc3c(nnn3C)C2COC)cc1` (stereo unspecified), 7.28%.
The result for `CN1CC2(CCN(Cc3cccc(C#N)c3)CC2)CC1=O` reads -0.145%; that for `Cc1cc(C(=O)N2CCC3(CC2)CC(c2cccnc2)C(=O)N3C)no1` (stereo unspecified), 1.48%; that for `O=C(NCc1nn(-c2ccccc2)c2c1CCC2)N1CCCC(O)C1` (stereo unspecified), -10.2%.
With `O=C(CCNc1ncccn1)Nc1ccc(Cn2cncn2)cc1`, the cytotoxicity at 10 µM is 2.5%.
The value for `COc1ccc(C2(C(=O)N3C[C@@H](C(=O)O)[C@H](C(C)C)C3)CC2)cc1` was -8.36%; that for `CS(=O)(=O)NCc1noc2c1CN(C(=O)c1ccsc1)CC2` was 7.86%; that for `OC(CN1CCC(c2ccn[nH]2)CC1)c1cc(F)ccc1F` (stereo unspecified) was -12.3%.
For `O=C(c1cccc(F)c1)N1CCC2(CC1)CN(c1ccccn1)CCO2`, the cytotoxicity at 10 µM is -74.1%.
Consider `CN(CC1CCCCO1)c1nc2c(cc1C(N)=O)CCC2` (stereo unspecified), for which the cytotoxicity at 10 µM is -5.64%.
The result for `CC(C)c1nccn1C1CCCN(C(=O)c2ccc3nncn3c2)C1` (stereo unspecified) reads -5.53%; that for `CCN(CC1CCCN(CCc2cccc(OC)c2)C1)C(=O)CN(C)C` (stereo unspecified), 9.05%; that for `Cn1ccnc1-c1ccc(NCC2COc3ccccc3O2)nn1` (stereo unspecified), 3.31%.
The value for `CCN(CC)C(=O)c1nc2c(s1)CCN(C(=O)CCC(=O)OC)CC2` was 12.9%; that for `COC(=O)CNC(=O)CCc1cc(Cl)cs1` was -5.31%; that for `COc1c(CNC2CCCOc3ccccc32)c(C(C)C)nn1C` (stereo unspecified) was -3.48%.
The result for `CC(C)Cc1cc(C(=O)NCC2CCCN(Cc3ccco3)C2)on1` (stereo unspecified) reads -5.12%.
As for `Oc1ccc(N2CCN(Cc3cc4c(cc3Br)OCCO4)CC2)cc1`, the cytotoxicity at 10 µM amounted to 6.87%.
The result for `CCc1nnc2n1CCN(C(=O)c1cc3c(F)cccc3[nH]1)C2` reads 6.41%; that for `OC1(c2ccccc2F)CCN(Cc2ccccc2N2CCCC2)CC1`, 13.2%; that for `O=C(C1CCOc2ccccc21)N1CCOc2ccc(F)cc21` (stereo unspecified), -7.54%.
The value for `O=C(Nc1cnc2n1CCCC2)c1cccc(NC(=O)C2CCCC2)c1` was -5.09%; that for `CO[C@H]1CN(C(C)C)C[C@@H]1NC(=O)c1cc(-c2ccccc2O)n[nH]1` was -0.247%; that for `Cc1cc(C)cc(CNC(c2ccccc2)c2nccn2C)c1` (stereo unspecified) was -13%.
Consider `Cc1ccc(C(O)CNC(=O)NCc2c(C)cc(C)[nH]c2=O)cc1` (stereo unspecified), for which the cytotoxicity at 10 µM is -3.9%.
The value for `Cc1ccc(CN2CC[C@H]3C[C@H](c4nc(C5CC5)cs4)O[C@@H]3C2)o1` was 3.81%; that for `Cc1ncoc1C(=O)N1CCCC(c2ccc3c(N)nn(C)c3n2)C1` (stereo unspecified) was 2.76%.
The result for `CC(C)c1noc(-c2ccc(NC(=O)NCC(O)C(C)C)cc2)n1` (stereo unspecified) reads -7.03%; that for `Cc1cc(CN2CCc3cncnc3C2)on1`, 4.13%.
The result for `Cc1ccc(CN2CCC3(CCCC(=O)N3)CC2)s1` reads -3.45%; that for `Cc1nc(COC[C@@H]2CCC[C@@]23CNCCO3)cs1`, 3.29%.
As to `CN(C)C(=O)N1CC[C@@H](O)[C@@H]1Cc1ccccc1`, the cytotoxicity at 10 µM came to 3.14%.
The result for `Cc1nc(-c2ccc(Cl)s2)sc1C(=O)NCCS(N)(=O)=O` reads -2.09%; that for `CCC(=O)N1CCCC(C(=O)N2CCN(c3cnn(C)c(=O)c3)CC2)C1` (stereo unspecified), 3.98%; that for `c1ccc(-c2nc(CCNc3nnc(C4CCC4)o3)no2)cc1`, -3.37%.
The value for `CO[C@@H]1CCN(Cc2nccs2)C[C@@H]1Cc1cccc(C)c1` was -71.8%; that for `Cc1cc(C2CCC2)nc(N2CCC3(CCNC(=O)CC3)CC2)n1` was -10.1%; that for `CN(Cc1cn2c(n1)CN(C(=O)c1cccnc1)CC2)Cc1ccco1` was -2.19%.
The result for `CCC1CN(C(=O)NCCOc2ccc3c(c2)OCO3)CCO1` (stereo unspecified) reads -4.25%; that for `COc1ccc(CC(=O)N2CC[C@@H]3CN(C)S(=O)(=O)[C@@H]3CC2)cc1`, 4.33%.
As for `CN(C)C[C@@H]1CCC[C@@H]2CN(c3ncccn3)C[C@@H]21`, the cytotoxicity at 10 µM was determined as 5.85%.
The result for `c1nc2c(c(NC3CCC3)n1)CCNCC2` reads -1.28%; that for `Cc1noc(C(C)C)c1C(=O)NCCN1CCOCC1`, -8.73%.
The result for `Cc1ccc(NC2CCN(C(=O)c3n[nH]c4ccccc34)CC2)nn1` reads 2.96%; that for `Cc1cc(C)n(CC2CCCN2C(=O)c2ccc3c(c2)OCCO3)n1` (stereo unspecified), 5.43%; that for `OCCOc1ccc(NCc2cccc3[nH]ccc23)cn1`, 0.205%.
The value for `Cc1cccc(N2CCOCC3(C2)CN(c2ccoc2)C(=O)CO3)n1` (stereo unspecified) was 4.39%; that for `COc1cc(NCCNC(=O)c2cscc2C)cc(OC)c1` was 1.6%; that for `CCCc1nc(CN2CCCC2Cn2cccn2)cs1` (stereo unspecified) was -4.45%.
Turning to `CCN(Cc1ccco1)C(=O)NCC(c1cccs1)N(C)C` (stereo unspecified), the cytotoxicity at 10 µM amounted to 16.3%.
In the case of `CC(C)CN1CCCC1c1ccc(C(=O)Nc2ccc3[nH]nnc3c2)s1` (stereo unspecified), the cytotoxicity at 10 µM amounted to 19.1%.
The value for `O=C(c1ncoc1C1CCCO1)N1CC2(CCCC2)c2ccccc21` (stereo unspecified) was 3.13%.
The result for `O=C(CCn1cncn1)N1C[C@@H]2CC[C@H]1CN(Cc1ccncc1)C2` reads 9.53%.
The value for `CNC(=O)c1sccc1S(=O)(=O)NC` was 8.52%; that for `COc1c(CNCC(O)COc2ccc3c(c2)OCO3)c(C)nn1C` (stereo unspecified) was 3.07%; that for `Cc1ccc(OCCCNC(=O)C2(C)CC(=O)N3C=CC=CC3=N2)cc1` (stereo unspecified) was 0.343%.
For `COCc1nn(CC2CC2)c2c1CN(Cc1cncn1C)CC2`, the cytotoxicity at 10 µM was found to be 3.94%.
For `Cc1nc(CN2CCc3nc(N4CCCC4)nc(NC(C)C)c3C2)cs1`, the cytotoxicity at 10 µM was 2.72%.
Consider `CN1CCCC[C@@H]2[C@H]1[C@@H](c1ccccc1)CCN2C(=O)c1ccncc1`, for which the cytotoxicity at 10 µM is -13%.
Take `O=C(NC[C@H]1C[C@@H]2CN(C(=O)c3ccco3)C[C@@H]2O1)c1ccsc1`: the cytotoxicity at 10 µM is -90.8%.
The result for `Cc1ccc(-n2c(COC(C)C)n[nH]c2=O)cc1` reads 9.47%; that for `CS(=O)(=O)N(Cc1ccon1)c1ccc(F)cc1`, 2.24%; that for `Cc1cccc(C)c1OC1CN(Cc2cnc(N3CCOCC3)nc2)C1`, 3.47%.
